Results from paper PMC12376879 (RSC Advances, 2025).

Target: human serum albumin (HSA) (Homo sapiens, UniProt P02768)
Assay: Isothermal titration calorimetry with HSA
Format: binding
How it was run: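 HSA (60 μM) in the sample cell, titrated with test compound from the syringe. All solutions were in 5% DMSO in 20 mM phosphate buffer, pH 7.4, with the same solution in the reference cell. Concentrations were set by A280. The run was 19 injections (0.4 μl, then 18 × 2 μl) at 150 s intervals, stirring at 750 rpm. Ligand-into-buffer dilution heats were subtracted. Ka, n, ΔH and ΔS were fitted; ΔG was calculated from them.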

human serum albumin (HSA), sequence (P02768 25-609): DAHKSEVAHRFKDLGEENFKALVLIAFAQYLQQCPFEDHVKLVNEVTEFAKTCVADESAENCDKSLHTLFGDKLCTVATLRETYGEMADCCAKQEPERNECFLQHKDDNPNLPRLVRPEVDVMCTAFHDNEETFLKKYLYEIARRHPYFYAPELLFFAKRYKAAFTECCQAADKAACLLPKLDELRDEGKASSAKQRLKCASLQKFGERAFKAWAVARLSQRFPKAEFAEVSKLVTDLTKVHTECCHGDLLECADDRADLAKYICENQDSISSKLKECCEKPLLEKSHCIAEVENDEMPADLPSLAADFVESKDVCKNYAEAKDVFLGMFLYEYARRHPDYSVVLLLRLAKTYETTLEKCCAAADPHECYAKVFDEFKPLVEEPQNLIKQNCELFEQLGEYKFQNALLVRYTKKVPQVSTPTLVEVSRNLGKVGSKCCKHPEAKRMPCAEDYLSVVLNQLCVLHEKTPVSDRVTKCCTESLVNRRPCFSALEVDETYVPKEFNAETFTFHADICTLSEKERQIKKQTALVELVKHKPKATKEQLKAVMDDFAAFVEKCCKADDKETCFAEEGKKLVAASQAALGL

Cc1ccnc2c1NC(=O)c1cccnc1N2C1CC1 [nevirapine]
Enthalpy (ΔHm), ITC (298 K, HSA): -2.53 kcal/mol | Gibbs free energy (ΔGm), ITC (298 K, HSA): -6.84 kcal/mol | Stoichiometry (n), ITC (298 K, HSA): 0.9 | Entropy (ΔS) of binding to HSA (calculated from ITC results): +60.4 J K^−1 mol^−1
